# Assay results taken from ChEMBL document CHEMBL1127563, “Novel acyl-CoA:cholesterol acyltransferase inhibitors. Synthesis and biological activity of 3-quinolylurea derivatives” (J Med Chem, 1994).
# Several values for one entry are separate records, joined by “and”; a condition that tells them apart may be missing. Equal values may be shown once.
# How the values were obtained:
# [1] = molecular target: T1, Sterol O-acyltransferase 1 (Rattus norvegicus, UniProt O70536); test: Inhibitory activity against acyl coenzyme A:cholesterol acyltransferase in rat microsomes; design: species or system Microsome
# T1 sequence (O70536 whole entry): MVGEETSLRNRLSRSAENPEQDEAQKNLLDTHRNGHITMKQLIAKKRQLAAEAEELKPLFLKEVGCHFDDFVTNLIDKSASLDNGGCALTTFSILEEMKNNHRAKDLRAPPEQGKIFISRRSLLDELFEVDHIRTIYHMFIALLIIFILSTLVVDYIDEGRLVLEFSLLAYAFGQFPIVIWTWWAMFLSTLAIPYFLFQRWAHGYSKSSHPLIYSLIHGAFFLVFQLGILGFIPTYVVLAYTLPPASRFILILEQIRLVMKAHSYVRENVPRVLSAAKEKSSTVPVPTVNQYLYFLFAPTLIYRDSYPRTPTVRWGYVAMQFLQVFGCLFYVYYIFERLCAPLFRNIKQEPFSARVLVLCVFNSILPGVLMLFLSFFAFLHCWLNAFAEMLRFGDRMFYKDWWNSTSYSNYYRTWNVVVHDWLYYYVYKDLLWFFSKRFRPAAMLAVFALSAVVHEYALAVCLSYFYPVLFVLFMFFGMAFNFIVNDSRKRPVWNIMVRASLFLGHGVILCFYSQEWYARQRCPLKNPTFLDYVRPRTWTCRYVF
# How it was run: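 Rat intestinal mucosal microsomes (male Sprague–Dawley, 6 weeks), 0.2 mg protein preincubated at 37 °C for 15 min in 0.154 M phosphate buffer with fatty-acid-free BSA and compound in DMSO; cholesteryl ester formation from [1-14C]oleoyl-CoA and endogenous cholesterol by scintillation counting. IC50 from inhibition curves.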
# [2] = molecular target: T2, Sterol O-acyltransferase 1 (Rattus norvegicus) (UniProt O70536); test: Inhibitory activity against acyl coenzyme A:cholesterol acyltransferase at 10 e-6 M in rat microsomes; settings: Microsome
# T2 sequence (whole entry): T1 sequence (O70536 whole entry)
# How it was run: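 Intestinal mucosal microsomes from male 6-week-old Sprague–Dawley rats (100800g pellet); 0.2 mg protein preincubated 15 min at 37 °C in 0.154 M phosphate buffer with fatty-acid-free BSA, compound in DMSO added before preincubation at 1 μM final. Labeled cholesteryl ester from [1-14C]oleoyl-CoA and endogenous cholesterol, scraped and scintillation counted; % inhibition.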
# Cricetinae gen. sp. [3] = test: Plamsa cholesterol leval was measured in hamsters at 0.0001% cholesterol diet as a dietary admixture; type: functional, organism-based
# How it was run: (§1)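 Male Golden hamsters, 10 weeks old, were fed either a stock diet or a cholesterol diet. The compound was mixed into the diet at 0.0001%, 0.0003% or 0.001% and given for 14 days. Animals were housed individually at 23 ± 1 °C and were not fasted. Blood was taken from the orbital sinus, and plasma cholesterol was measured enzymatically.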
# Cricetinae gen. sp. [4] = test: Plamsa cholesterol leval was measured in hamsters at 0.001% cholesterol diet as a dietary admixture; type: functional, organism-based; how it was run: as §1
# Cricetinae gen. sp. [5] = test: Plamsa cholesterol leval was measured in hamsters at 0.0003% cholesterol diet as a dietary admixture; settings: Mesocricetus auratus
IC50 [1] [nM],inhibition [2] [%],Structure (SMILES),Plasma cholesterol (Cricetinae gen. sp. [3]),Plasma cholesterol (Cricetinae gen. sp. [4]),Plasma cholesterol (Cricetinae gen. sp. [5]) [mg/dL]
> 1000,5,O=C(Nc1ccccc1)Nc1cnc2ccc(Cl)cc2c1-c1ccccc1,–,–,–
24,98.2,COc1ccccc1-c1c(NC(=O)Nc2ccc(F)cc2F)cnc2ccc(Cl)cc12,–,–,–
9.3,98.6,Cc1cc2c(-c3ccccc3C)c(NC(=O)Nc3ccc(F)cc3F)cnc2cc1Cl,–,–,–
15,97.3,Cc1cc(C)c2ncc(NC(=O)Nc3c(F)cc(F)cc3F)c(-c3ccccc3Cl)c2c1,–,–,–
9.2,98.9,Cc1cc(C)c2ncc(NC(=O)Nc3ccc(F)cc3F)c(-c3ccccc3Cl)c2c1,–,–,–
800,66.5,O=C(Nc1ccc(F)cc1)Nc1cnc2ccc(Cl)cc2c1-c1ccccc1,–,–,–
–,61.6,CCCCN(C(=O)Nc1ccc(F)cc1F)c1cnc2ccc(Cl)cc2c1-c1ccccc1,–,–,–
–,85.5,O=C(Nc1ccc(F)cc1F)Nc1cnc2ccc(Br)cc2c1-c1ccccc1,–,–,–
12,97.6,Cc1cc(Cl)cc2c(-c3ccccc3Cl)c(NC(=O)Nc3ccc(F)cc3F)cnc12,–,–,–
160,87.4,Cc1ccc(-c2c(NC(=O)Nc3ccc(F)cc3F)cnc3ccc(Cl)cc23)cc1,–,–,–
215,88.3,O=C(Nc1ccc(F)cc1F)Nc1cnc2ccc(Cl)cc2c1-c1ccccc1,–,–,–
90.6,88.5,O=C(Nc1ccc(F)cc1F)Nc1cnc2ccc(Cl)cc2c1-c1cccc(Cl)c1,–,–,–
8.9,97.6,Cc1cc(Cl)c2ncc(NC(=O)Nc3ccc(F)cc3F)c(-c3ccccc3Cl)c2c1,–,–,–
–,84.5,Cc1ccc2ncc(NC(=O)Nc3ccc(F)cc3F)c(-c3ccccc3)c2c1,–,–,–
–,87.8,CSc1ccc2ncc(NC(=O)Nc3ccc(F)cc3F)c(-c3ccccc3)c2c1,–,–,–
929,75,O=C(Nc1ccccc1F)Nc1cnc2ccc(Cl)cc2c1-c1ccccc1,–,–,–
1300,51.5,O=C(Nc1ccc(Cl)cc1)Nc1cnc2ccc(Cl)cc2c1-c1ccccc1,–,–,–
12,98.5,Cc1cc(C)c2ncc(NC(=O)Nc3ccc(F)cc3F)c(-c3ccccc3C)c2c1,–,–,–

# Continued, molecule first:
Structure (SMILES),IC50 [1] [nM],inhibition [2] [%],Plasma cholesterol (Cricetinae gen. sp. [3]),Plasma cholesterol (Cricetinae gen. sp. [4]),Plasma cholesterol (Cricetinae gen. sp. [5]) [mg/dL]
COc1ccc2ncc(NC(=O)Nc3ccc(F)cc3F)c(-c3ccccc3)c2c1,–,85.9,–,–,–
Cc1ccc2ncc(NC(=O)Nc3ccc(F)cc3F)c(-c3ccccc3C)c2c1,21.7,96.9,–,–,–
Cc1cc2ncc(NC(=O)Nc3ccc(F)cc3F)c(-c3ccccc3Cl)c2cc1C,5.8,99.6,169 mg/dL and 279 mg/dL,95 mg/dL and 213 mg/dL,245
CC(C)c1ccc2ncc(NC(=O)Nc3ccc(F)cc3F)c(-c3ccccc3)c2c1,–,91.6,–,–,–
O=C(Nc1ccc(F)cc1F)Nc1cnc2ccc(Cl)cc2c1-c1ccccc1Cl,21.2,98,–,–,–
Cc1ccccc1-c1c(NC(=O)Nc2ccc(F)cc2F)cnc2ccc(Cl)cc12,28.7,97.2,–,–,–
CN(C(=O)Nc1cnc2ccc(Cl)cc2c1-c1ccccc1)c1ccc(F)cc1F,> 1000,9.4,–,–,–
Cc1cc(C)c2ncc(NC(=O)Nc3c(C(C)C)cccc3C(C)C)c(-c3ccccc3Cl)c2c1,28,98,–,–,–
COc1ccc(NC(=O)Nc2cnc3ccc(Cl)cc3c2-c2ccccc2)c(OC)c1,864,47.6,–,–,–
O=C(Nc1ccc(F)cc1F)Nc1cnc2ccc(C(F)(F)F)cc2c1-c1ccccc1,–,90.1,–,–,–
CC(C)c1ccc2ncc(NC(=O)Nc3ccc(F)cc3F)c(-c3ccccc3Cl)c2c1,14,99.3,–,–,–
Cc1ccc2ncc(NC(=O)Nc3ccc(F)cc3F)c(-c3ccccc3Cl)c2c1,16.8,98.5,–,–,–
O=C(Nc1ccc(F)cc1F)Nc1cnc2ccc(Cl)cc2c1-c1ccc(Cl)cc1,534,77,–,–,–
COc1ccc(-c2c(NC(=O)Nc3ccc(F)cc3F)cnc3ccc(Cl)cc23)cc1,121,92.7,–,–,–
Cc1cc(C)c2nc(C)c(NC(=O)Nc3ccc(F)cc3F)c(-c3ccccc3Cl)c2c1,–,85.4,–,–,–
CCc1ccc2ncc(NC(=O)Nc3ccc(F)cc3F)c(-c3ccccc3Cl)c2c1,14,99.2,–,–,–
O=C(Nc1ccc(F)cc1F)Nc1cnc2ccccc2c1-c1ccccc1Cl,125,91.8,–,–,–
Cc1cccc2ncc(NC(=O)Nc3ccc(F)cc3F)c(-c3ccccc3Cl)c12,149,87.3,–,–,–
